One series relates to SK-OV-3. Briefly: Cytotoxicity against human SKOV3 cells assessed as growth inhibition by SRB assay. The class given is functional, cell-based. The method, boiled down: (§1)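 Human cancer lines supplied by NCI. Cytotoxicity was measured by sulforhodamine B (SRB) assay at KRICT, with doxorubicin as positive control. IC50 reported.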
In general terms: Sulforhodamine B stains cellular protein and so reports cell mass.

Another series has as its system HCT-15. The experiment in a line: Cytotoxicity against human HCT15 cells assessed as growth inhibition by SRB assay. The format is functional, cell-based. The method, boiled down: as §1
The test system of series [1] is BV-2. The experiment in a line: Cytotoxicity against mouse BV2 cells assessed as cell viability by MTT assay. The class given is cell-based. In a few lines:
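Viability of BV-2 microglia was measured by MTT assay in parallel with the LPS-stimulated NO experiment: 3 × 10^4 cells/well, 30 min compound pretreatment, then 100 ng/mL LPS for 24 h.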
Background: Tetrazolium assays rely on reduction of a dye to a coloured formazan, in cell work by metabolically active cells.

Series [2] relates to BV-2. The experiment in a line: Antiinflammatory activity in mouse BV2 cells assessed as inhibition of LPS-induced nitrite production incubated for 30 mins prior to LPS challenge measured after 24 hrs by Griess assay. The format is functional, cell-based. In a few lines:
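BV-2 murine microglia seeded at 3 × 10^4 cells/well, grown 24 h, then pretreated with compound for 30 min before 100 ng/mL LPS stimulation for a further 24 h. Nitrite in the medium was read by Griess reaction (1% sulfanilamide, 0.1% N-1-naphthylethylenediamine dihydrochloride in 5% phosphoric acid), with absorbance at 540 nm after 10 min against a sodium nitrite standard. L-NMMA was the positive control. IC50 reported.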

The next series has as its system A549. Briefly: Cytotoxicity against human A549 cells assessed as growth inhibition by SRB assay. The class given is functional, cell-based. In a few lines:
as §1

In another series the test system is SK-MEL-2. The experiment in a line: Cytotoxicity against human SK-MEL-2 cells assessed as growth inhibition by SRB assay. The class given is functional, cell-based. The method, boiled down: as §1

Broadly, the IC50 is the concentration that gives 50% inhibition.

Active and inactive are the calls of the source. No cut-off for these calls is given here. Bounds are passed on as bounds.

As for `CC(C)(O)[C@H](O)CC[C@@H](CO)[C@H]1CC[C@@]2(C)C3=C(C[C@H](O)[C@]12C)[C@@]1(C)C[C@@H](OC(=O)C[C@@](C)(O)CC(=O)O)[C@H](O)C(C)(C)[C@@H]1CC3`, the IC50 in the series with SK-OV-3 was found to be 16.2 µM; in the series with HCT-15, 28 µM; in the series on A549, 25.5 µM; in the series on SK-MEL-2, 25.2 µM. Moreover, the Activity result in the series with BV-2 [1] is recorded as “Non-toxic”. For the same molecule, in the series on BV-2 [2], the result was inactive.

For the molecule `CC(C)(O)[C@H](O)CC[C@@H](CO)[C@H]1CC[C@@]2(C)C3=C(CC(=O)[C@]12C)[C@@]1(C)C[C@@H](O)[C@H](O)C(C)(C)[C@@H]1CC3`, the half-inhibitory concentration (IC50) with SK-OV-3 was 7.98 µM; with HCT-15, above 30 µM; in the series with A549, above 30 µM; in the series on SK-MEL-2, above 30 µM. For the same molecule, in the series with BV-2 [1], the Activity entry is reported as “Toxic”. Moreover, the result with BV-2 [2] was inactive.

With `CC(C)(O)[C@H](O)CC[C@@H](CO)[C@H]1CC[C@@]2(C)C3=C(C[C@H](O)[C@]12C)[C@@]1(C)C[C@@H](O)[C@H](O)C(C)(C)[C@@H]1CC3`, the IC50 in the series on SK-OV-3 is 2.82 µM; in the series on HCT-15 it was 3.06 µM; with A549, 2.37 µM; in the series on SK-MEL-2, 2.29 µM. The Activity result with BV-2 [1] is given as “Toxic”. Further, the outcome with BV-2 [2] was inactive.

On to `CC(C)(O)[C@H](O)CC[C@@H](CO)[C@H]1CC[C@@]2(C)C3=C(C[C@H](O)[C@]12C)[C@@]1(C)C[C@@H](O)[C@H](OC(=O)C[C@@](C)(O)CC(=O)O)C(C)(C)[C@@H]1CC3`, for which the IC50 in the series on SK-OV-3, in the series on HCT-15, in the series with A549 and with SK-MEL-2 was above 30 µM each time. In the series on BV-2 [1], the Activity result is “Non-toxic”. Moreover, the outcome in the series on BV-2 [2] was inactive.

For `COC(=O)CNC(=O)CC(C)(O)CC(=O)O[C@H]1[C@H](O)C[C@]2(C)C3=C(CC[C@H]2C1(C)C)[C@]1(C)CC[C@H]([C@H](CO)CC[C@@H](O)C(C)(C)O)[C@@]1(C)[C@@H](O)C3` (some centres not stated), the IC50 was above 30 µM in the series on SK-OV-3, above 30 µM with HCT-15, above 30 µM with A549 and 9.06 µM in the series on SK-MEL-2. The result with BV-2 [2] was inactive.

For `C[C@H](CC[C@@H](O)C(C)(C)O)[C@H]1CC[C@@]2(C)C3=C(C[C@H](O)[C@]12C)[C@@]1(C)C[C@@H](OC(=O)CC(C)(O)CC(=O)O)[C@H](O)C(C)(C)[C@@H]1CC3` (some centres not stated), the IC50 is 22.2 µM with SK-OV-3; 28.5 µM in the series on HCT-15; 93.1 µM in the series with BV-2 [2]; 27.2 µM in the series on A549; 16.6 µM with SK-MEL-2. Besides, the Activity result with BV-2 [1] is “Non-toxic”.

In the case of `COC(=O)CNC(=O)CC(C)(O)CC(=O)O[C@@H]1C[C@]2(C)C3=C(CC[C@H]2C(C)(C)[C@H]1O)[C@]1(C)CC[C@H]([C@H](C)CC[C@@H](O)C(C)(C)O)[C@@]1(C)[C@@H](O)C3` (some centres not stated), the IC50 in the series on SK-OV-3 was above 30 µM; with HCT-15 it was above 30 µM; in the series with A549 it was above 30 µM; in the series with SK-MEL-2, 9.16 µM. Moreover, the Activity result with BV-2 [1] is reported as “Toxic”. Further, the outcome with BV-2 [2] was inactive.

Consider `COc1cccc2c1C(=O)c1c(O)c3c(c(O)c1C2=O)C[C@@](O)(C(=O)CO)C[C@@H]3O[C@H]1C[C@H](N)[C@H](O)[C@H](C)O1` [DOXORUBICIN], for which the IC50 in the series on SK-OV-3 amounted to 0.01 µM; in the series on HCT-15 it was 0.13 µM; in the series with A549 it was 0.02 µM; in the series with SK-MEL-2, 0.01 µM.

As to `CC(C)(O)[C@H](O)CC[C@@H](CO)[C@H]1CC[C@@]2(C)C3=CC[C@H]4C(C)(C)[C@@H](O)[C@H](O)C[C@]4(C)C3=C[C@H](O)[C@]12C`, the concentration for half-maximal inhibition (IC50) in the series with SK-OV-3 was 3.29 µM; with HCT-15, 7.71 µM; with A549 it was 4.47 µM; in the series with SK-MEL-2, 4.54 µM. In the series on BV-2 [1], the Activity entry was “Toxic”. Besides, the result with BV-2 [2] was inactive.

Take `CC(C)(O)[C@H](O)CC[C@@H](CO)[C@H]1CC[C@@]2(C)C3=C(C[C@H](O)[C@]12C)[C@@]1(C)C[C@@H](O)[C@H](O)C(C)(C)[C@@H]1CC3=O`: the IC50 with SK-OV-3 is 7.36 µM; in the series on HCT-15 it was 8.5 µM; with BV-2 [2], 49.9 µM; in the series on A549 it was 3.99 µM; in the series on SK-MEL-2, 4.77 µM. The Activity result in the series with BV-2 [1] was “Non-toxic”.

Turning to `COC(=O)CNC(=O)CC(C)(O)CC(=O)O[C@@H]1C[C@]2(C)C3=C(CC[C@H]2C(C)(C)[C@H]1O)[C@]1(C)CC[C@H]([C@H](CO)CC[C@@H](O)C(C)(C)O)[C@@]1(C)[C@@H](O)C3` (some centres not stated), the IC50 in the series with SK-OV-3 is above 30 µM; in the series on HCT-15, above 30 µM; in the series with A549 it was above 30 µM; with SK-MEL-2, 5.73 µM. Moreover, the Activity entry with BV-2 [1] was “Toxic”. In the series with BV-2 [2], the outcome was inactive.

`COC(=O)CNC(=O)CC(C)(O)CC(=O)O[C@H]1[C@H](O)C[C@]2(C)C3=C(CC[C@H]2C1(C)C)[C@]1(C)CC[C@H]([C@H](C)CC[C@@H](O)C(C)(C)O)[C@@]1(C)[C@@H](O)C3` (some centres not stated): the IC50 with SK-OV-3 is above 30 µM; with HCT-15, above 30 µM; with A549, above 30 µM; in the series on SK-MEL-2 it was 8.6 µM. The Activity entry with BV-2 [1] is given as “Toxic”. Moreover, in the series with BV-2 [2], the outcome was inactive.

On to `C[C@H](CC[C@@H](O)C(C)(C)O)[C@H]1CC[C@@]2(C)C3=C(CC(=O)[C@]12C)[C@@]1(C)C[C@@H](O)[C@H](O)C(C)(C)[C@@H]1CC3`, for which the IC50 is 9.86 µM in the series on SK-OV-3, above 30 µM in the series with HCT-15, above 30 µM in the series with A549 and above 30 µM in the series on SK-MEL-2. Besides, the Activity entry in the series on BV-2 [1] was “Non-toxic”. Also, in the series with BV-2 [2], the result was inactive.

`C[C@H](CC[C@@H](O)C(C)(C)O)[C@H]1CC[C@@]2(C)C3=C(C[C@H](O)[C@]12C)[C@@]1(C)C[C@@H](O)[C@H](OC(=O)C[C@@](C)(O)CC(=O)O)C(C)(C)[C@@H]1CC3`: the IC50 in the series with SK-OV-3, in the series with HCT-15, in the series with A549 and with SK-MEL-2 was above 30 µM throughout. Further, in the series on BV-2 [2], the result was inactive.

For the molecule `CC(C)(O)[C@H](O)CC[C@@H](CO)[C@H]1CC[C@]2(C)[C@]1(C)[C@@H](O)C=C1[C@]23O[C@H]3C[C@H]2C(C)(C)[C@@H](O)[C@H](O)C[C@]12C`, the IC50 with SK-OV-3 was found to be 7.08 µM; in the series with HCT-15, 8.53 µM; with A549 it was 6.59 µM; with SK-MEL-2, 8.26 µM. The Activity entry with BV-2 [1] is given as “Non-toxic”. For the same molecule, the outcome with BV-2 [2] was inactive.

Regarding `C[C@H](CC[C@@H](O)C(C)(C)O)[C@H]1CC[C@@]2(C)C3=C(C[C@H](O)[C@]12C)[C@@]1(C)C[C@@H](O)[C@H](O)C(C)(C)[C@@H]1CC3`, the IC50 in the series with SK-OV-3 is 8.53 µM; in the series with HCT-15 it was 8.22 µM; with A549, 7.85 µM; with SK-MEL-2, 5.17 µM. In addition, the Activity result in the series with BV-2 [1] is reported as “Toxic”. The result with BV-2 [2] was inactive.

The values are drawn from ChEMBL document CHEMBL2375346, “Lanostane triterpenoids from the mushroom Naematoloma fasciculare” (J Nat Prod, 2013).
